Laboratory results taken from ChEMBL document CHEMBL4038305, “Benzoxaborole Antimalarial Agents. Part 5. Lead Optimization of Novel Amide Pyrazinyloxy Benzoxaboroles and Identification of a Preclinical Candidate” (J Med Chem, 2017).
pIC50: −log10 of the molar value.

Tests used:
Plasmodium berghei [1] = assay: Antimalarial activity against Plasmodium berghei infected in Swiss Webster mouse assessed as mouse survival rate at 3 mg/kg administered once daily via oral gavage for 4 consecutive days beginning 1 hr after infection measured on day 7 post infection relative to control; type: functional
Summary of the method: (§1)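 P. berghei-infected erythrocytes taken from a previously infected mouse were injected intraperitoneally. Oral dosing, once daily for 4 consecutive days, began 1 h after infection, in polyethylene glycol 300/propylene glycol/water (55/25/20 by weight). Chloroquine at 30 mg/kg was the positive control, with a vehicle-only group. Percent survival was recorded daily from day 4 to day 20.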

Plasmodium berghei [2] = assay: Antimalarial activity against Plasmodium berghei infected in Swiss Webster mouse assessed as mouse survival rate at 100 mg/kg administered once daily via oral gavage for 4 consecutive days beginning 1 hr after infection measured on day 5 post infection relative to control; type: functional
Summary of the method: (§2)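 Mice given an intraperitoneal injection of P. berghei-infected erythrocytes taken from a previously infected animal. Oral dosing once daily for 4 consecutive days, starting 1 h after infection. Vehicle: polyethylene glycol 300/propylene glycol/water (weight ratio 55/25/20). Percent survival recorded daily from day 4 to day 20. Chloroquine 30 mg/kg and vehicle-only groups served as controls.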

Plasmodium berghei [3] = assay: Antimalarial activity against Plasmodium berghei infected in Swiss Webster mouse assessed as mouse survival rate at 3 mg/kg administered once daily via oral gavage for 4 consecutive days beginning 1 hr after infection measured on day 4 post infection relative to control; type: functional; summary of the method: as §1
Plasmodium berghei [4] = assay: Antimalarial activity against Plasmodium berghei infected in Swiss Webster mouse assessed as mouse survival rate at 100 mg/kg administered once daily via oral gavage for 4 consecutive days beginning 1 hr after infection measured on day 11 post infection relative to control; type: functional; summary of the method: as §2
Plasmodium berghei [5] = assay: Antimalarial activity against Plasmodium berghei infected in Swiss Webster mouse assessed as mouse survival rate at 3 mg/kg administered once daily via oral gavage for 4 consecutive days beginning 1 hr after infection measured on day 5 post infection relative to control; type: functional; summary of the method: as §1
Plasmodium berghei [6] = assay: Antimalarial activity against Plasmodium berghei infected in Swiss Webster mouse assessed as mouse survival rate at 33 mg/kg administered once daily via oral gavage for 4 consecutive days beginning 1 hr after infection measured on day 8 post infection relative to control; type: functional; summary of the method: as §1
Plasmodium berghei [7] = assay: Antimalarial activity against Plasmodium berghei infected in Swiss Webster mouse assessed as mouse survival rate at 100 mg/kg administered once daily via oral gavage for 4 consecutive days beginning 1 hr after infection measured on day 12 post infection relative to control; type: functional; summary of the method: as §2
Plasmodium berghei [8] = assay: Antimalarial activity against Plasmodium berghei infected in Swiss Webster mouse assessed as mouse survival rate at 11 mg/kg administered once daily via oral gavage for 4 consecutive days beginning 1 hr after infection measured on day 4 post infection relative to control; type: functional; summary of the method: as §1
Plasmodium berghei [9] = assay: Antimalarial activity against Plasmodium berghei infected in Swiss Webster mouse assessed as mouse survival rate at 100 mg/kg administered once daily via oral gavage for 4 consecutive days beginning 1 hr after infection measured on day 14 post infection relative to control; type: functional; summary of the method: as §2
Plasmodium falciparum [10] = assay: Antimalarial activity against chloroquine-resistant Plasmodium falciparum W2 infected in human erythrocytes after 48 hrs by YOYO-1 dye based flow cytometric analysis; type: functional, cell-based; settings: W2, 48 h
Summary of the method: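 P. falciparum W2 cultures were exposed to the compound for 48 h, with artemisinin and chloroquine as reference controls. IC50 was taken from two independent replicates.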

Plasmodium berghei [11] = assay: Antimalarial activity against Plasmodium berghei infected in Swiss Webster mouse assessed as mouse survival rate at 11 mg/kg administered once daily via oral gavage for 4 consecutive days beginning 1 hr after infection measured on day 5 post infection relative to control; type: functional; summary of the method: as §1
Plasmodium berghei [12] = assay: Antimalarial activity against Plasmodium berghei infected in Swiss Webster mouse assessed as mouse survival rate at 11 mg/kg administered once daily via oral gavage for 4 consecutive days beginning 1 hr after infection measured on day 7 post infection relative to control; type: functional; summary of the method: as §1
Plasmodium berghei [13] = assay: Antimalarial activity against Plasmodium berghei infected in Swiss Webster mouse assessed as mouse survival rate at 100 mg/kg administered once daily via oral gavage for 4 consecutive days beginning 1 hr after infection measured on day 9 post infection relative to control; type: functional; summary of the method: as §2
Plasmodium berghei [14] = assay: Antimalarial activity against Plasmodium berghei infected in Swiss Webster mouse assessed as mouse survival rate administered once daily via oral gavage for 4 consecutive days beginning 1 hr after infection measured on day 4 post infection; type: functional; summary of the method: as §2
Plasmodium berghei [15] = assay: Antimalarial activity against Plasmodium berghei infected in Swiss Webster mouse assessed as mouse survival rate at 1 mg/kg administered once daily via oral gavage for 4 consecutive days beginning 1 hr after infection measured on day 4 post infection relative to control; type: functional; summary of the method: as §2
Plasmodium falciparum [16] = assay: Antimalarial activity against chloroquine-sensitive Plasmodium falciparum 3D7 infected in human erythrocytes assessed as reduction in [3H]-hypoxanthine incorporation preincubated for 24 hrs followed by [3H]-hypoxanthine addition measured after 24 hrs by scintillation counting method; type: functional, cell-based
Summary of the method: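 P. falciparum 3D7 cultures were exposed to the compound for 48 h, with atovaquone as the reference control. IC50 was taken from three replicates.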

Plasmodium berghei [17] = assay: Antimalarial activity against Plasmodium berghei infected in Swiss Webster mouse assessed as mouse survival rate at 33 mg/kg administered once daily via oral gavage for 4 consecutive days beginning 1 hr after infection measured on day 6 post infection relative to control; type: functional; summary of the method: as §1
Plasmodium berghei [18] = assay: Antimalarial activity against Plasmodium berghei infected in Swiss Webster mouse assessed as mouse survival rate at 33 mg/kg administered once daily via oral gavage for 4 consecutive days beginning 1 hr after infection measured on day 9 post infection relative to control; type: functional; summary of the method: as §1
Plasmodium berghei [19] = assay: Antimalarial activity against Plasmodium berghei infected in Swiss Webster mouse assessed as mouse survival rate at 33 mg/kg administered once daily via oral gavage for 4 consecutive days beginning 1 hr after infection measured on day 7 post infection relative to control; type: functional; summary of the method: as §1
Plasmodium berghei [20] = assay: Antimalarial activity against Plasmodium berghei infected in Swiss Webster mouse assessed as mouse survival rate at 100 mg/kg administered once daily via oral gavage for 4 consecutive days beginning 1 hr after infection measured on day 4 post infection relative to control; type: functional; summary of the method: as §2
Plasmodium berghei [21] = assay: Antimalarial activity against Plasmodium berghei infected in Swiss Webster mouse assessed as mouse survival rate at 1 mg/kg administered once daily via oral gavage for 4 consecutive days beginning 1 hr after infection measured on day 6 post infection relative to control; type: functional; summary of the method: as §2
Plasmodium berghei [22] = assay: Antimalarial activity against Plasmodium berghei infected in Swiss Webster mouse assessed as mouse survival rate at 100 mg/kg administered once daily via oral gavage for 4 consecutive days beginning 1 hr after infection measured on day 13 post infection relative to control; type: functional; summary of the method: as §2
Plasmodium berghei [23] = assay: Antimalarial activity against Plasmodium berghei infected in Swiss Webster mouse assessed as mouse survival rate at 100 mg/kg administered once daily via oral gavage for 4 consecutive days beginning 1 hr after infection measured on day 7 post infection relative to control; type: functional; summary of the method: as §2
Plasmodium berghei [24] = assay: Antimalarial activity against Plasmodium berghei infected in Swiss Webster mouse assessed as mouse survival rate at 1 mg/kg administered once daily via oral gavage for 4 consecutive days beginning 1 hr after infection measured on day 5 post infection relative to control; type: functional; summary of the method: as §2
Plasmodium berghei [25] = assay: Antimalarial activity against Plasmodium berghei infected in Swiss Webster mouse assessed as mouse survival rate at 33 mg/kg administered once daily via oral gavage for 4 consecutive days beginning 1 hr after infection measured on day 4 post infection relative to control; type: functional; summary of the method: as §1
Plasmodium berghei [26] = assay: Antimalarial activity against Plasmodium berghei infected in Swiss Webster mouse assessed as mouse survival rate at 100 mg/kg administered once daily via oral gavage for 4 consecutive days beginning 1 hr after infection measured on day 6 post infection relative to control; type: functional; summary of the method: as §2
Plasmodium berghei [27] = assay: Antimalarial activity against Plasmodium berghei infected in Swiss Webster mouse assessed as mouse survival rate at 33 mg/kg administered once daily via oral gavage for 4 consecutive days beginning 1 hr after infection measured on day 5 post infection relative to control; type: functional; summary of the method: as §1
Plasmodium berghei [28] = assay: Antimalarial activity against Plasmodium berghei infected in Swiss Webster mouse assessed as mouse survival rate at 100 mg/kg administered once daily via oral gavage for 4 consecutive days beginning 1 hr after infection measured on day 10 post infection relative to control; type: functional; summary of the method: as §2
Plasmodium berghei [29] = assay: Antimalarial activity against Plasmodium berghei infected in Swiss Webster mouse assessed as mouse survival rate at 100 mg/kg administered once daily via oral gavage for 4 consecutive days beginning 1 hr after infection measured on day 8 post infection relative to control; type: functional; summary of the method: as §2
Plasmodium berghei [30] = assay: Antimalarial activity against Plasmodium berghei infected in Swiss Webster mouse assessed as mouse survival rate at 1 mg/kg administered once daily via oral gavage for 4 consecutive days beginning 1 hr after infection measured on day 7 post infection relative to control; type: functional; summary of the method: as §2
Plasmodium berghei [31] = assay: Antimalarial activity against Plasmodium berghei infected in Swiss Webster mouse assessed as mouse survival rate at 11 mg/kg administered once daily via oral gavage for 4 consecutive days beginning 1 hr after infection measured on day 6 post infection relative to control; type: functional; summary of the method: as §1
Plasmodium berghei [32] = assay: Antimalarial activity against Plasmodium berghei infected in Swiss Webster mouse assessed as mouse survival rate at 3 mg/kg administered once daily via oral gavage for 4 consecutive days beginning 1 hr after infection measured on day 6 post infection relative to control; type: functional; summary of the method: as §1
Plasmodium falciparum [33] = assay: Antimalarial activity against Plasmodium falciparum NF54 infected in human erythrocytes assessed as reduction in [3H]-hypoxanthine incorporation preincubated for 24 hrs followed by [3H]-hypoxanthine addition measured after 24 hrs by scintillation counting method; type: functional, cell-based
Plasmodium falciparum [34] = assay: Antimalarial activity against intraerythrocytic stage of Plasmodium falciparum assessed as time required to clear 99.9% of initial parasite population at 10 times IC50 preincubated for 24 hrs followed by [3H]-hypoxanthine addition measured after 24 hrs by scintillation counting method; type: functional
Summary of the method: (§3)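 In vitro P. falciparum parasite reduction ratio assay run at 10×, 30× and 100× IC50. Derived parameters: lag phase (time to maximal killing), PRR (parasites killed per life cycle) and PCT99.9% (time to clear 99.9% of the initial parasite population).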

Plasmodium falciparum [35] = assay: Antimalarial activity against intraerythrocytic stage of Plasmodium falciparum assessed as time required for maximal killing effect at 10 times IC50 preincubated for 24 hrs followed by [3H]-hypoxanthine addition measured after 24 hrs by scintillation counting method; type: functional; summary of the method: as §3
Plasmodium falciparum [36] = assay: Antimalarial activity against intraerythrocytic stage of Plasmodium falciparum assessed as parasite reduction ratio at 10 times IC50 preincubated for 24 hrs followed by [3H]-hypoxanthine addition measured after 24 hrs by scintillation counting method; type: functional; summary of the method: as §3
Plasmodium falciparum [37] = assay: Antimalarial activity against Plasmodium falciparum TM90C2B infected in human erythrocytes assessed as reduction in [3H]-hypoxanthine incorporation preincubated for 24 hrs followed by [3H]-hypoxanthine addition measured after 24 hrs by scintillation counting method; type: functional, cell-based
Plasmodium falciparum [38] = assay: Antimalarial activity against Plasmodium falciparum K1 infected in human erythrocytes assessed as reduction in [3H]-hypoxanthine incorporation preincubated for 24 hrs followed by [3H]-hypoxanthine addition measured after 24 hrs by scintillation counting method; type: functional, cell-based
Plasmodium falciparum [39] = assay: Antimalarial activity against Plasmodium falciparum Dd2 infected in human erythrocytes assessed as reduction in [3H]-hypoxanthine incorporation preincubated for 24 hrs followed by [3H]-hypoxanthine addition measured after 24 hrs by scintillation counting method; type: functional, cell-based

Q: Which results are given for `Cc1c(Oc2cnc(C(=O)N[C@@H](CO)C(C)C)cn2)ccc2c1B(O)OC2`?
A: survival at 3 mg/kg (Plasmodium berghei [1]): 0%; survival at 100 mg/kg (Plasmodium berghei [2]): 100%; survival at 3 mg/kg (Plasmodium berghei [3]): 100%; survival at 100 mg/kg (Plasmodium berghei [4]): 40%; survival at 3 mg/kg (Plasmodium berghei [5]): 100%; survival at 33 mg/kg (Plasmodium berghei [6]): 80%; survival at 100 mg/kg (Plasmodium berghei [7]): 40%; survival at 11 mg/kg (Plasmodium berghei [8]): 100%; survival at 100 mg/kg (Plasmodium berghei [9]): 40%; pIC50 (Plasmodium falciparum [10]): 6.83; survival at 11 mg/kg (Plasmodium berghei [11]): 100%; survival at 11 mg/kg (Plasmodium berghei [12]): 0%; survival at 100 mg/kg (Plasmodium berghei [13]): 100%; ED90 (Plasmodium berghei [14]): 26.7 mg/kg; survival at 1 mg/kg (Plasmodium berghei [15]): 100%; pIC50 (Plasmodium falciparum [16]): 6.33; survival at 33 mg/kg (Plasmodium berghei [17]): 100%; survival at 33 mg/kg (Plasmodium berghei [18]): 0%; survival at 33 mg/kg (Plasmodium berghei [19]): 80%; survival at 100 mg/kg (Plasmodium berghei [20]): 100%; survival at 1 mg/kg (Plasmodium berghei [21]): 100%; survival at 100 mg/kg (Plasmodium berghei [22]): 40%; survival at 100 mg/kg (Plasmodium berghei [23]): 100%; survival at 1 mg/kg (Plasmodium berghei [24]): 100%; survival at 33 mg/kg (Plasmodium berghei [25]): 100%; survival at 100 mg/kg (Plasmodium berghei [26]): 100%; survival at 33 mg/kg (Plasmodium berghei [27]): 100%; survival at 100 mg/kg (Plasmodium berghei [28]): 40%; survival at 100 mg/kg (Plasmodium berghei [29]): 100%; survival at 1 mg/kg (Plasmodium berghei [30]): 0%; survival at 11 mg/kg (Plasmodium berghei [31]): 100%; survival at 3 mg/kg (Plasmodium berghei [32]): 100%

Q: With `O=C1C(O)=C([C@H]2CC[C@H](c3ccc(Cl)cc3)CC2)C(=O)c2ccccc21` [ATOVAQUONE] as the compound, how does the pIC50 (Plasmodium falciparum [33]) read?
A: The pIC50 was 9.00.

Q: What about the T99.9% (Plasmodium falciparum [34]) of the same compound?
A: Its T99.9% is 81 h.

Q: What about the Time (Plasmodium falciparum [35]) of the same compound?
A: The Time was 48 h.

Q: What about the “log(ratio)” value (Plasmodium falciparum [36]) of the same compound?
A: Its value is 2.9.

Q: What about the pIC50 (Plasmodium falciparum [37]) of the same compound?
A: The pIC50 was under 7.46.

Q: And the pIC50 (Plasmodium falciparum [38])?
A: The pIC50 was 9.15.

Q: What about the pIC50 (Plasmodium falciparum [39]) of the same compound?
A: Its pIC50 is 8.70.
